Measurements taken from ChEMBL document CHEMBL4270537, “Design and biological evaluation of novel triaryl pyrazoline derivatives with dioxane moiety for selective BRAFV600E inhibition” (Eur J Med Chem, 2018).
Calls of active or inactive are those of the source. The calls are words filed in the database; no cut-off is given here.

Legend:
[1] = molecular target: Serine/threonine-protein kinase B-raf (Mus musculus, UniProt P28028, V600E); experiment: Inhibition of mouse full length GST-tagged BRAF V600E mutant using recombinant human full length N-terminal His-tagged MEK1 as substrate preincubated for 1 hr followed by substrate addition measured after 25 mins
[2] = molecular target: Serine/threonine-protein kinase B-raf (Homo sapiens, UniProt P15056); experiment: Inhibition of recombinant human full length GST-tagged wild type BRAF expressed in baculovirus expression system using recombinant human full length N-terminal His-tagged MEK1 as substrate preincubated for 1 hr followed by substrate addition measured after 25 mins
A-375 [3] = experiment: Antiproliferative activity against human A375 cells after 48 hrs by MTT assay; type: functional; conditions: A-375, 48 h
Procedure, shortened: (§1)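 MTT reduction assay. Cell lines grown to log phase in DMEM with 10% FBS (A375 in DMEM with sodium pyruvate added), seeded at 10⁴ cells/well in 96-well plates. Three replicate wells per concentration, each assay run three times, GI50 averaged.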

WM 266-4 = experiment: Antiproliferative activity against human WM266.4 cells after 48 hrs by MTT assay; type: functional; conditions: WM 266-4, 48 h; procedure, shortened: as §1
[4] = Antiproliferative activity against human WM1361 cells after 48 hrs by MTT assay; type: functional; conditions: WM1361, 48 h; procedure, shortened: as §1
HT-29 = experiment: Antiproliferative activity against human HT-29 cells after 48 hrs by MTT assay; type: functional; conditions: HT-29, 48 h; procedure, shortened: as §1
HCT-116 = experiment: Antiproliferative activity against human HCT116 cells after 48 hrs by MTT assay; type: functional; conditions: HCT-116, 48 h; procedure, shortened: as §1
[5] = molecular target: RAF proto-oncogene serine/threonine-protein kinase (Homo sapiens, UniProt P04049, Y340D/Y341D); experiment: Inhibition of recombinant human GST-tagged c-RAF (306 to 648 residues) Y340D/Y341D mutant expressed in baculovirus expression system using recombinant human full length N-terminal His-tagged MEK1 as substrate preincubated for 1 hr followed by substrate addition measured after 25 mins
[6] = Cytotoxicity against HEK293T cells assessed as decrease in cell viability after 48 hrs by MTT assay; type: cell-based, HEK-293T; conditions: human; procedure, shortened: as §1
[7] = Cytotoxicity against human LO2 cells assessed as decrease in cell viability after 48 hrs by MTT assay; type: cell-based, L02; procedure, shortened: as §1
[8] = molecular target: Dual specificity mitogen-activated protein kinase kinase; MEK1/2 (Homo sapiens, UniProt P36507+Q02750); experiment: Inhibition of MEK1/2 (unknown origin); type: protein assay
[9] = molecular target: Mitogen-activated protein kinase 8 (Homo sapiens, UniProt P45983); experiment: Inhibition of N-terminal flag-tagged JNK1 (unknown origin) expressed in baculovirus expression system after 60 mins in presence of [gamma-32P]ATP by topcount scintillation method
Procedure, shortened: (§2)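 Baculovirus-expressed N-terminal FLAG-tagged kinases in 25 mM HEPES pH 7.5, 10 mM Mg acetate, 1 mM DTT, 0.5 µM ATP plus [γ-³²P]ATP, 50 µL. p38α: 100 ng enzyme, MBP substrate. JNK1: 10 ng enzyme, 1 µg c-Jun. Compound and enzyme preincubated 5 min, ATP started the reaction, 60 min at 30 °C. Stopped with 10% TCA, filtered, washed with 3% phosphoric acid, counted by TopCount.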

[10] = molecular target: Mitogen-activated protein kinase 14 (Homo sapiens, UniProt Q16539); experiment: Inhibition of N-terminal flag-tagged p38alpha (unknown origin) expressed in baculovirus expression system using MBP as substrate preincubated for 5 mins followed by substrate addition measured after 60 mins in presence of [gamma-32P]ATP by topcount scintillation method; procedure, shortened: as §2
[11] = system: Serine/threonine-protein kinase B-raf (Homo sapiens), P15056 [V600E]; experiment: Inhibition of BRAF V600E mutant in human A375 cells assessed as decrease in MEK1/2 phosphorylation up to 0.3 uM after 30 mins by Western blot analysis; type: cell-based
A-375 [12] = experiment: Antitumor activity against human A375 cells xenografted in nude mouse assessed as tumor weight at 5 mg/kg, ip administered every second day for 14 days and measured on day 15; type: functional
Procedure, shortened: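 A375 cells, 3 × 10⁶ in 0.1 mL cold PBS, injected subcutaneously into right flank of nude mice. Treatment began when tumors reached ~100 mm³; mice randomized, 5 per group. Compound suspended in olive oil, given intraperitoneally every second day for 14 days. Body weight recorded every two days; tumors excised and weighed on day 15.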

Mus musculus = experiment: Toxicity in nude mouse xenografted with human A375 cells assessed as body weight loss at 5 mg/kg, ip administered every second day for 14 days and measured every 2 days; type: organism-based; conditions: in vivo
Procedure, shortened: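 Nude mice bearing subcutaneous right-flank A375 xenografts (3×10⁶ cells in cold PBS) were randomized into groups of 5 at about 100 mm³. Compounds were suspended in olive oil and given intraperitoneally every second day for 14 days. Body weight was recorded every two days.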

Chain of Serine/threonine-protein kinase B-raf (Homo sapiens, UniProt P15056) (P15056 whole entry): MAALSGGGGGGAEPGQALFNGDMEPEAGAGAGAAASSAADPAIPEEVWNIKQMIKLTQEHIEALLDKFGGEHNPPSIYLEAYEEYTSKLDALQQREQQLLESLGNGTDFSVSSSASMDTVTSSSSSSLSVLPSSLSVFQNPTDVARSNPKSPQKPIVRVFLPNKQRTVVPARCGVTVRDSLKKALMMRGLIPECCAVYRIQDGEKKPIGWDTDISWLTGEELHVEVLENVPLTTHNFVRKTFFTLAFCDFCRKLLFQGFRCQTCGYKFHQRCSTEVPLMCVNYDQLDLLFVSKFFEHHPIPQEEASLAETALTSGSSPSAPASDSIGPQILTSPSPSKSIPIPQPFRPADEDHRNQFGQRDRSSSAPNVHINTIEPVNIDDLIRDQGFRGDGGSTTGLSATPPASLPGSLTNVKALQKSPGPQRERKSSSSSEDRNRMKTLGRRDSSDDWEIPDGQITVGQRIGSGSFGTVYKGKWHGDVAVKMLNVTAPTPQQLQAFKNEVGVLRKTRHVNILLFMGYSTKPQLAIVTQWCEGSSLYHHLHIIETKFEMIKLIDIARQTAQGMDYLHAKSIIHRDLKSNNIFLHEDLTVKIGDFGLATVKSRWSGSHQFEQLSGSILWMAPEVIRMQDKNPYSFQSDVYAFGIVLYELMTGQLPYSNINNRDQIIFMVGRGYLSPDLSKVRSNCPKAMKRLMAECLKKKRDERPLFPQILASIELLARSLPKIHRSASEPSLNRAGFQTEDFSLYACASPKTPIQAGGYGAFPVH
Chain of Serine/threonine-protein kinase B-raf (Mus musculus, UniProt P28028, V600E) (P28028 whole entry, looked up, stated change not applied): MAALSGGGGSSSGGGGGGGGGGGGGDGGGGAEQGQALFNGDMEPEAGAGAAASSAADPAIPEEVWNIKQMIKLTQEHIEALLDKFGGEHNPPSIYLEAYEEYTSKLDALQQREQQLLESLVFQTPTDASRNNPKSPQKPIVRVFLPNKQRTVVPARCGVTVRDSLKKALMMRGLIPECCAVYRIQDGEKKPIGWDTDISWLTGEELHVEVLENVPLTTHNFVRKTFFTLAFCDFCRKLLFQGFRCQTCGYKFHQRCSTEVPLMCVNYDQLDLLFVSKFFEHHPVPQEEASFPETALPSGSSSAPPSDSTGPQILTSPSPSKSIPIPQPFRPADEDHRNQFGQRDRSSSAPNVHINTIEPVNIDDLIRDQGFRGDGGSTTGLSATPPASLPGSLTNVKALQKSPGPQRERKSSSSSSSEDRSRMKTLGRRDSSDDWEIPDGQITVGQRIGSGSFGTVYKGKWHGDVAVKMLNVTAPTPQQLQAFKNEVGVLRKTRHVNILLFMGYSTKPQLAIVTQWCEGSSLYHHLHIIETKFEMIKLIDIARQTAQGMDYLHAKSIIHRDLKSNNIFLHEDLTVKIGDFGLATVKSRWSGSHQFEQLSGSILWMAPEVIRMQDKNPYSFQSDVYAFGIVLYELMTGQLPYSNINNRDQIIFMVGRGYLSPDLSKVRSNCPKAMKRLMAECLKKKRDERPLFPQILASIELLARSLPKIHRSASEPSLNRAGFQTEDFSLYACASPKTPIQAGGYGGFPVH
Chain of Mitogen-activated protein kinase 14 (Q16539 whole entry): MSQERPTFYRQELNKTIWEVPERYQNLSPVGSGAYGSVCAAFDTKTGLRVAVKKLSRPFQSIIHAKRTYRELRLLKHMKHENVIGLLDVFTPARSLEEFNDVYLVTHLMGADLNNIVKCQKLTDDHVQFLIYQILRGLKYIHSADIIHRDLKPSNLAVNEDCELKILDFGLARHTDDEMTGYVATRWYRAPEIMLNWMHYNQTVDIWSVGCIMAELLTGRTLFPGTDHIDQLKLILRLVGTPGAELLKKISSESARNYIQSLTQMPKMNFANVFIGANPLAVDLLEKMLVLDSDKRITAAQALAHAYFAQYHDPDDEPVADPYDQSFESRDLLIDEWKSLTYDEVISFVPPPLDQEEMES
Chain of RAF proto-oncogene serine/threonine-protein kinase (P04049 whole entry Y340D/Y341D, the tested form may be a part): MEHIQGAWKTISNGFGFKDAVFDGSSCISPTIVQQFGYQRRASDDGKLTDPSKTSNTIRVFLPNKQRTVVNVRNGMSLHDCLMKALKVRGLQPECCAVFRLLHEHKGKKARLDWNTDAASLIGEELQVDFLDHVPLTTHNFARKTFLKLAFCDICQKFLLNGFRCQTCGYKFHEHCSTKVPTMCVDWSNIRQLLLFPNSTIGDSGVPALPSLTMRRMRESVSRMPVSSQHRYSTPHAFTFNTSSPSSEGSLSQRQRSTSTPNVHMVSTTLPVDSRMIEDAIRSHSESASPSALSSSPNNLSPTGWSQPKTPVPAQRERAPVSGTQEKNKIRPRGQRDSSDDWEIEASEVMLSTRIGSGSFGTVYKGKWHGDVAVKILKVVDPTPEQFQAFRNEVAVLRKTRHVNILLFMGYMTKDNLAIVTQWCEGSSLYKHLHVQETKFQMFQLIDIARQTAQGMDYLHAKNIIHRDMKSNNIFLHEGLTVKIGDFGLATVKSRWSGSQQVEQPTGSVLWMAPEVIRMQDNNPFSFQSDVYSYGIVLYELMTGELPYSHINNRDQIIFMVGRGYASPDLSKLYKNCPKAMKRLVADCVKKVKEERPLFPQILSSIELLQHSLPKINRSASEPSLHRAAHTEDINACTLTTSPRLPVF
Chain of Mitogen-activated protein kinase 8 (P45983 whole entry): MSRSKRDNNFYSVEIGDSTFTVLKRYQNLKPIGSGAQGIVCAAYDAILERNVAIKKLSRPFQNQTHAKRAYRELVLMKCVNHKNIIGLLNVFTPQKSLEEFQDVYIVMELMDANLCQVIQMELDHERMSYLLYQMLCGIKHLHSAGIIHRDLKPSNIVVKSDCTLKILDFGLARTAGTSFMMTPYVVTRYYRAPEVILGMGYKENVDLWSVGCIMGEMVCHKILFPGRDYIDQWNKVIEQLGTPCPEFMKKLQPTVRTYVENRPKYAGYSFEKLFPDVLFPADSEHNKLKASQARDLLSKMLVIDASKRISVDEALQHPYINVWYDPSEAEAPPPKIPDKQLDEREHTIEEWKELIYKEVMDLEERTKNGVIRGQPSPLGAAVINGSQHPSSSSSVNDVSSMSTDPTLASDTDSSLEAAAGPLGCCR
Chain of Serine/threonine-protein kinase B-raf (Homo sapiens), P15056 [V600E] (P15056 whole entry V600E): as the sequence (P15056 whole entry) above, with V600E counted along it

S=C(Nc1ccccc1)N1N=C(c2cccs2)CC1c1ccc2c(c1)OCCO2 (stereo not given)
IC50 [1]: 78.3 µM | IC50 [2]: 5.21 µM | GI50 (A-375 [3]): 121 µM | GI50 (WM 266-4): 154 µM | GI50 [4]: 7.96 µM | GI50 (HT-29): 188 µM | GI50 (HCT-116): 8.19 µM

S=C(Nc1ccccc1)N1N=C(c2ccc(Br)cc2)CC1c1ccc2c(c1)OCCO2 (stereo not given)
IC50 [1]: 0.05 µM | IC50 [2]: 18.7 µM | GI50 (A-375 [3]): 0.47 µM | GI50 (WM 266-4): 0.87 µM | GI50 [4]: 37.5 µM | GI50 (HT-29): 2.58 µM | GI50 (HCT-116): 32.1 µM | IC50 [5]: 17.6 µM | GI50 at 48 h [6]: 152 µM | GI50 at 48 h [7]: 188 µM | IC50 [8]: 188 µM | IC50 [9]: 93.6 µM | IC50 [10]: > 200 µM

CSc1ccc(C2=NN(C(=S)Nc3ccccc3)C(c3ccc4c(c3)OCCO4)C2)cc1 (stereo not given)
IC50 [1]: 84.3 µM | IC50 [2]: 156 µM | GI50 (A-375 [3]): 159 µM | GI50 (WM 266-4): 197 µM | GI50 [4]: 187 µM | GI50 (HT-29): > 200 µM | GI50 (HCT-116): 193 µM

S=C(Nc1ccccc1)N1N=C(c2ccc(OCc3ccccc3)cc2)CC1c1ccc2c(c1)OCCO2 (stereo not given)
IC50 [1]: 0.01 µM | IC50 [2]: 5.23 µM | GI50 (A-375 [3]): 0.35 µM | GI50 (WM 266-4): 0.42 µM | GI50 [4]: 8.23 µM | GI50 (HT-29): 0.86 µM | GI50 (HCT-116): 8.53 µM | IC50 [5]: 3.15 µM | GI50 at 48 h [6]: 175 µM | GI50 at 48 h [7]: > 200 µM | IC50 [8]: 176 µM | IC50 [9]: 88.9 µM | IC50 [10]: > 200 µM | inhibition [11]: Active

CCCS(=O)(=O)Nc1ccc(F)c(C(=O)c2c[nH]c3ncc(-c4ccc(Cl)cc4)cc23)c1F [VEMURAFENIB]
GI50 (A-375 [3]): 0.95 µM | GI50 (WM 266-4): 0.21 µM | GI50 [4]: 20.8 µM | GI50 (HT-29): 1.88 µM | GI50 (HCT-116): 25.2 µM | Activity (A-375 [12]): 0.41 g | Activity (Mus musculus): Non-Toxic

S=C(Nc1ccccc1)N1N=C(c2ccccc2Br)CC1c1ccc2c(c1)OCCO2 (stereo not given)
IC50 [1]: > 200 µM | IC50 [2]: 124 µM | GI50 (A-375 [3]): > 200 µM | GI50 (WM 266-4): > 200 µM | GI50 [4]: > 200 µM | GI50 (HT-29): > 200 µM | GI50 (HCT-116): 195 µM

O=[N+]([O-])c1ccc(C2=NN(C(=S)Nc3ccccc3)C(c3ccc4c(c3)OCCO4)C2)cc1 (stereo not given)
IC50 [1]: 57.2 µM | IC50 [2]: > 200 µM | GI50 (A-375 [3]): 78.1 µM | GI50 (WM 266-4): 105 µM | GI50 [4]: > 200 µM | GI50 (HT-29): 153 µM | GI50 (HCT-116): > 200 µM

Fc1ccc(C2=NN(C(=S)Nc3ccccc3)C(c3ccc4c(c3)OCCO4)C2)cc1 (stereo not given)
IC50 [1]: 11.1 µM | IC50 [2]: 23.1 µM | GI50 (A-375 [3]): 15.7 µM | GI50 (WM 266-4): 22.5 µM | GI50 [4]: 65.3 µM | GI50 (HT-29): 37.6 µM | GI50 (HCT-116): 61.2 µM

COc1ccccc1C1=NN(C(=S)Nc2ccccc2)C(c2ccc3c(c2)OCCO3)C1 (stereo not given)
IC50 [1]: 12.1 µM | IC50 [2]: > 200 µM | GI50 (A-375 [3]): 20.3 µM | GI50 (WM 266-4): 25.8 µM | GI50 [4]: > 200 µM | GI50 (HT-29): 30.5 µM | GI50 (HCT-116): > 200 µM

S=C(Nc1ccccc1)N1N=C(c2ccccc2)CC1c1ccc2c(c1)OCCO2 (stereo not given)
IC50 [1]: 0.82 µM | IC50 [2]: 21.3 µM | GI50 (A-375 [3]): 1.85 µM | GI50 (WM 266-4): 3.18 µM | GI50 [4]: 58.5 µM | GI50 (HT-29): 6.63 µM | GI50 (HCT-116): 57.6 µM

Cc1ccc(C2=NN(C(=S)Nc3ccccc3)C(c3ccc4c(c3)OCCO4)C2)cc1C (stereo not given)
IC50 [1]: 38.9 µM | IC50 [2]: 48.9 µM | GI50 (A-375 [3]): 61.3 µM | GI50 (WM 266-4): 70.5 µM | GI50 [4]: 148 µM | GI50 (HT-29): 133 µM | GI50 (HCT-116): 144 µM

S=C(Nc1ccccc1)N1N=C(c2ccc(Cl)c(Cl)c2)CC1c1ccc2c(c1)OCCO2 (stereo not given)
IC50 [1]: 30.6 µM | IC50 [2]: 39.3 µM | GI50 (A-375 [3]): 41.9 µM | GI50 (WM 266-4): 58.7 µM | GI50 [4]: 122 µM | GI50 (HT-29): 95.3 µM | GI50 (HCT-116): 125 µM

S=C(Nc1ccccc1)N1N=C(c2cccc(Cl)c2)CC1c1ccc2c(c1)OCCO2 (stereo not given)
IC50 [1]: > 200 µM | IC50 [2]: 95.9 µM | GI50 (A-375 [3]): > 200 µM | GI50 (WM 266-4): > 200 µM | GI50 [4]: 153 µM | GI50 (HT-29): > 200 µM | GI50 (HCT-116): 138 µM

Cc1ccc(C2=NN(C(=S)Nc3ccccc3)C(c3ccc4c(c3)OCCO4)C2)cc1 (stereo not given)
IC50 [1]: 4.28 µM | IC50 [2]: > 200 µM | GI50 (A-375 [3]): 6.32 µM | GI50 (WM 266-4): 10.3 µM | GI50 [4]: > 200 µM | GI50 (HT-29): 19.5 µM | GI50 (HCT-116): > 200 µM

S=C(Nc1ccccc1)N1N=C(c2ccc(Cl)cc2)CC1c1ccc2c(c1)OCCO2 (stereo not given)
IC50 [1]: 135 µM | IC50 [2]: > 200 µM | GI50 (A-375 [3]): 195 µM | GI50 (WM 266-4): > 200 µM | GI50 [4]: > 200 µM | GI50 (HT-29): 187 µM | GI50 (HCT-116): > 200 µM

FC(F)(F)c1ccc(C2=NN(C(=S)Nc3ccccc3)C(c3ccc4c(c3)OCCO4)C2)cc1 (stereo not given)
IC50 [1]: 29.5 µM | IC50 [2]: 35.6 µM | GI50 (A-375 [3]): 43.5 µM | GI50 (WM 266-4): 52.4 µM | GI50 [4]: 123 µM | GI50 (HT-29): 97.5 µM | GI50 (HCT-116): 112 µM
